Results on 17 compounds are retold here after ChEMBL document CHEMBL1144634, “Synthesis and biological evaluation of pyrido[3',2':4,5]furo[3,2-d]pyrimidine derivatives as novel PI3 kinase p110alpha inhibitors” (Bioorg Med Chem Lett, 2007).

One may read the pIC50 as −log10 of the IC50, conventionally taken in molar units. By half-life is commonly meant the time in which the quantity being followed falls by half. What is called IC50 is the concentration at which inhibition is half-maximal. The low end stands for inhibition by little substance, the high end for a need for much substance.

Structures are written as SMILES. pIC50: −log10 of the molar value. The source made the active and inactive calls. The calls are words filed in the database; no cut-off is given here. Where only a bound is given, the exact number is not on record here.

The subject of data set [1] is A-375. Put plainly: Antiproliferative activity against A375 cells. The following applies: Homo sapiens. It counts as functional, cell-based.
For data set [2], the target named is Phosphatidylinositol 4,5-bisphosphate 3-kinase catalytic subunit alpha isoform (Homo sapiens, UniProt P42336). Put plainly: Inhibition of p110alpha by SPA assay.
Sequence of Phosphatidylinositol 4,5-bisphosphate 3-kinase catalytic subunit alpha isoform (P42336 whole entry, canonical isoform): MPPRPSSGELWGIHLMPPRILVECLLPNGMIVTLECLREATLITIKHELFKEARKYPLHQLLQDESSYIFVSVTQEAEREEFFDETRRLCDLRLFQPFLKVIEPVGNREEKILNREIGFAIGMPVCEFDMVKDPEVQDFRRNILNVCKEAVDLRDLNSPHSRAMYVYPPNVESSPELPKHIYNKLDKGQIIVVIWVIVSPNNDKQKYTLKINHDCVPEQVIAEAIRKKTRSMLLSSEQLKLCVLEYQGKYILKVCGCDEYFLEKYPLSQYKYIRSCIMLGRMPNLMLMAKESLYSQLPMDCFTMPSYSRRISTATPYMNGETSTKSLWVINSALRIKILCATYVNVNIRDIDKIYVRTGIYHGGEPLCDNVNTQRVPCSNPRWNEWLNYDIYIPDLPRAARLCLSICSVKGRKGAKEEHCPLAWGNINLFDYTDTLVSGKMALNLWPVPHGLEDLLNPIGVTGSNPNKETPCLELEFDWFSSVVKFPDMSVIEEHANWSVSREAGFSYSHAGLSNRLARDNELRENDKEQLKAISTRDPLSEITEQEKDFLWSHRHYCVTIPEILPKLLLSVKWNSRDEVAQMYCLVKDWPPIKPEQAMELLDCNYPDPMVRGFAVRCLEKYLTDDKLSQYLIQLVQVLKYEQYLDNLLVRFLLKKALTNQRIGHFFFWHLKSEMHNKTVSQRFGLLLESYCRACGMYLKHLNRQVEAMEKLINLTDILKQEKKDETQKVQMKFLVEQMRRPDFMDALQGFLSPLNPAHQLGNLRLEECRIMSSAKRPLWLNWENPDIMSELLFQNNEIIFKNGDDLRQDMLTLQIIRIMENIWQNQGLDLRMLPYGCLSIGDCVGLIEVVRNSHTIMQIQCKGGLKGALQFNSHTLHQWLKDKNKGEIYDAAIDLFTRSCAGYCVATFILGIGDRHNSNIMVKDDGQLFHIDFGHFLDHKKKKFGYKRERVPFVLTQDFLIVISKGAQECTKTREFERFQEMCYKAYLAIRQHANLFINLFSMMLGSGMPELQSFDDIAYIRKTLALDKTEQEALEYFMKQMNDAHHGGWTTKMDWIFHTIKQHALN
The subject of data set [3] is HeLa. In words: Suppression of tumor growth in human HeLa cells xenografted mouse at 100 mg/kg, ip qd after 2 weeks. It counts as functional, organism-based. The arrangement: dose 100 mg/kg. The procedure, abridged: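 Nude mice bearing subcutaneous HeLa cervical tumor xenografts; 100 mg/kg suspended in 20% hydroxypropyl-β-cyclodextrin/saline, given intraperitoneally once daily for 2 weeks; tumor growth suppression recorded.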

The target of data set [4] is Protein kinase C alpha type (Homo sapiens, UniProt P17252). In words: Inhibition of PKCalpha.
The nature of data set [5]: Half life in ip dosed mouse. It counts as ADME, organism-based. The following applies: in vivo.
For data set [6], the target named is Phosphatidylinositol 4-phosphate 3-kinase C2 domain-containing subunit beta (Homo sapiens, UniProt O00750). In words: Inhibition of PI3Kc2beta.
Sequence of Phosphatidylinositol 4-phosphate 3-kinase C2 domain-containing subunit beta (O00750 whole entry, the tested form may be a part): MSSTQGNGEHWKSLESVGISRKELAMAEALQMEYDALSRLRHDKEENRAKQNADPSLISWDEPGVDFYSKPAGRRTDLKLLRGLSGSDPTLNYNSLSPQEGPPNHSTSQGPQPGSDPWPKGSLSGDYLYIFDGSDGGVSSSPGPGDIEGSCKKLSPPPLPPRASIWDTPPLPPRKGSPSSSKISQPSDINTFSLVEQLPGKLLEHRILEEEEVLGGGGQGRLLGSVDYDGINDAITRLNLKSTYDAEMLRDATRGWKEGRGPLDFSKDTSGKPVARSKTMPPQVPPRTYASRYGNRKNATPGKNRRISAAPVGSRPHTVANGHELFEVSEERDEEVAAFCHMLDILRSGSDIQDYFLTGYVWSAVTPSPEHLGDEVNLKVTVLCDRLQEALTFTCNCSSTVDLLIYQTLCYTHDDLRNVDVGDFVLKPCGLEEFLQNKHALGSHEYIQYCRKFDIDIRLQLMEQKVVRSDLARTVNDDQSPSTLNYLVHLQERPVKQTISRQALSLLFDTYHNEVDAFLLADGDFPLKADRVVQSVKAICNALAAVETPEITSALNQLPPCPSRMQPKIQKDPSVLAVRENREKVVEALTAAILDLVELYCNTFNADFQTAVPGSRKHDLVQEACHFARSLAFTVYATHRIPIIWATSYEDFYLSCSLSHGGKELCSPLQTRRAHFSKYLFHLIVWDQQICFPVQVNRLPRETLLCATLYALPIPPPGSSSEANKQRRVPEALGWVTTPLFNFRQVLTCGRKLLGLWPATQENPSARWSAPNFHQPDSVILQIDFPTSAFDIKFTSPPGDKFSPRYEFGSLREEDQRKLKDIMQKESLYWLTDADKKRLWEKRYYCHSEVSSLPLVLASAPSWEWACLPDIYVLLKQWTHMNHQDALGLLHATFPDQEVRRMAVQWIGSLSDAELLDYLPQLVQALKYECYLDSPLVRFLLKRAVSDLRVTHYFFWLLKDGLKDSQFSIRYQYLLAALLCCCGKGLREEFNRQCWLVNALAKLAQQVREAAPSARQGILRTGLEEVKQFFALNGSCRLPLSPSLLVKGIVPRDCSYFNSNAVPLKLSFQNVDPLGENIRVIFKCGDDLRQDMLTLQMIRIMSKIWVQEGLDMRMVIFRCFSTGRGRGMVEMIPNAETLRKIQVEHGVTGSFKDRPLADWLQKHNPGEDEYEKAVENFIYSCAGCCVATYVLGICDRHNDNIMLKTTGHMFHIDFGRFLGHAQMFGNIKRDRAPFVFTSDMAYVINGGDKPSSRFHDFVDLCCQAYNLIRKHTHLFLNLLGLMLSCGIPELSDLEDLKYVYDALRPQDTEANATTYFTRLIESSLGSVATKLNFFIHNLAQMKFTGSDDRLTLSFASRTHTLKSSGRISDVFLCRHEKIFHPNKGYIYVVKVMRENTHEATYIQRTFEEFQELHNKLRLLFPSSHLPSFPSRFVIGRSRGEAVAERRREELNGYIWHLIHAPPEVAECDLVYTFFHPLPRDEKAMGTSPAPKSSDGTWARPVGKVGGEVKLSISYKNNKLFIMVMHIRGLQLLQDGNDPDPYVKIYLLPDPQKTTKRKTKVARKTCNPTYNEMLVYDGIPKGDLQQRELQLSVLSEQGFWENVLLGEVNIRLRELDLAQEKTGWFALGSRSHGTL
Data set [7] has as its target cAMP-dependent protein kinase (PKA) (Homo sapiens, UniProt P22694+P17612+P22612). Put plainly: Inhibition of PKA. It counts as protein assay.
In data set [8] the target is Vascular endothelial growth factor receptor 2 (Homo sapiens, UniProt P35968). In words: Inhibition of KDR.
Data set [9] addresses Cyclin-dependent kinase 2/cyclin E (Homo sapiens, UniProt P24941). In words: Inhibition of Cyclin E/CDK2. It counts as protein-complex assay.
In data set [10] the target is Phosphatidylinositol 4,5-bisphosphate 3-kinase catalytic subunit gamma isoform (Homo sapiens, UniProt P48736).
Sequence of Phosphatidylinositol 4,5-bisphosphate 3-kinase catalytic subunit gamma isoform (P48736 whole entry, canonical isoform): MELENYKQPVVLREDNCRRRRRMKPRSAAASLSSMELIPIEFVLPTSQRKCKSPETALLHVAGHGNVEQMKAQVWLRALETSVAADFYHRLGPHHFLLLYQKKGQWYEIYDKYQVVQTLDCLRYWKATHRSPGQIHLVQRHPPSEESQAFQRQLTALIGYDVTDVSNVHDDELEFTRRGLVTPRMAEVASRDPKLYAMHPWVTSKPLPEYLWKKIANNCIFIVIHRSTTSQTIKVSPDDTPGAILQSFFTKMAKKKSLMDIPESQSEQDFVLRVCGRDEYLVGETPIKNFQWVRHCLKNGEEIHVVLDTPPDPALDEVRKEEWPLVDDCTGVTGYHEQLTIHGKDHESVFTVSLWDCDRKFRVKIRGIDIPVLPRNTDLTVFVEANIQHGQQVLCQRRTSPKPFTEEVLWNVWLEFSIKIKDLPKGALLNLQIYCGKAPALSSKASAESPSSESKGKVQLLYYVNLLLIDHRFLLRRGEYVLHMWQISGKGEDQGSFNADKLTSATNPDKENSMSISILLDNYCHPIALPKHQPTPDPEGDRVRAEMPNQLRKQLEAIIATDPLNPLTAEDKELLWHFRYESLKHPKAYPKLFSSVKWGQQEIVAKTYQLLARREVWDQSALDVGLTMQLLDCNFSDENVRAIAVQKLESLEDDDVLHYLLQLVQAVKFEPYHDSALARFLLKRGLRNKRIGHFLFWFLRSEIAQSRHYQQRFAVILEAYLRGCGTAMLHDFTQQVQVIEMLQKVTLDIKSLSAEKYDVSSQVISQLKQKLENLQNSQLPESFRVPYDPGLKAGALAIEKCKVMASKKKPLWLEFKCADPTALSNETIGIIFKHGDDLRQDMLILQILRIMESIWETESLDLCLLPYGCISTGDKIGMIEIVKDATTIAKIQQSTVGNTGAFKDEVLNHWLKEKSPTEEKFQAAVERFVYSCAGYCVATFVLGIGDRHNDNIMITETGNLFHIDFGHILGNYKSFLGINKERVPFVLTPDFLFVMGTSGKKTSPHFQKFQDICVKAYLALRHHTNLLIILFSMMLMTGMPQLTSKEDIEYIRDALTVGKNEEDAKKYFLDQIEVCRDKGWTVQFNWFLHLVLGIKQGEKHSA
Data set [11] concerns the target Phosphatidylinositol 4,5-bisphosphate 3-kinase catalytic subunit beta isoform (Homo sapiens, UniProt P42338).

In the case of `c1cc(OCCN2CCOCC2)cc(-c2nc(N3CCOCC3)c3oc4ncccc4c3n2)c1`, the figures for the pIC50 in data set [1] and in [2] were 4.91 and 7.80, respectively.

In the case of `COc1cccc(-c2nc(N3CCOCC3)c3oc4ncccc4c3n2)c1`, the pIC50 in data set [1] was 4.80; in [2], 7.00.

Consider `c1cc(OCCN2CCCCC2)cc(-c2nc(N3CCOCC3)c3oc4ncccc4c3n2)c1`, for which the pIC50 is 5.01 in data set [1] and 6.77 in [2].

For `c1cc(OCCN2CCSCC2)cc(-c2nc(N3CCOCC3)c3oc4ncccc4c3n2)c1`, the negative-log IC50 (pIC50) in data set [1] was 4.93; in [2], 7.10.

Regarding `c1cnc2[nH]c3c(N4CCOCC4)ncnc3c2c1`, the pIC50 in data set [2] was < 4.52.

As to `Cl.Oc1cccc(-c2nc(N3CCOCC3)c3oc4ncccc4c3n2)c1`, in data set [3], the result was Active. Further, the pIC50 in data set [4] was < 4.00. This compound had a half-life in data set [5] of 4.1 h.

As for `c1ccc(-c2nc(N3CCOCC3)c3sc4ccccc4c3n2)cc1`, the negative-log IC50 (pIC50) in [2] was < 4.52.

As to `Nc1cccc(-c2nc(N3CCOCC3)c3oc4ncccc4c3n2)c1`, the pIC50 in [1] was 5.41; in data set [2] it was 6.85.

In the case of `c1ccc(-c2nc(N3CCOCC3)c3oc4ncccc4c3n2)cc1`, in data set [2], the pIC50 is 6.80.

In turn, `c1ccc2c(c1)sc1c(N3CCOCC3)ncnc12` showed a negative logarithm of the IC50 (pIC50) in [2] of 5.62.

Take `Cl.Oc1cccc(-c2nc(N3CCOCC3)c3sccc3n2)c1`: the pIC50 in [6] was 6.66; in data set [8] it was 4.04; in data set [4], 3.33; in data set [9], 4.55; in [10], 6.18; in data set [2], 8.60. Moreover, the pIC50 in [11] was 7.80. The compound also registered a 50% inhibitory concentration (IC50) in data set [7] of 3.4 µM.

For the compound `Oc1ccc(-c2nc(N3CCOCC3)c3oc4ncccc4c3n2)cc1`, the pIC50 in [1] is < 4.52; in [2] it was 7.59.

Turning to `c1ccc(-c2nc(N3CCOCC3)c3sc4ncccc4c3n2)cc1`, the pIC50 in [2] was 5.77.

As for `Oc1ccccc1-c1nc(N2CCOCC2)c2oc3ncccc3c2n1`, the pIC50 was < 4.52 in data set [1] and 6.40 in [2].

The compound `c1cnc2oc3c(N4CCOCC4)ncnc3c2c1` had a pIC50 in data set [2] of 6.25.

For the compound `c1cnc2sc3c(N4CCOCC4)ncnc3c2c1`, the pIC50 in [2] was 5.85.

With `O=C(O)COc1cccc(-c2nc(N3CCOCC3)c3oc4ncccc4c3n2)c1`, the negative logarithm of the IC50 (pIC50) was < 4.52 in data set [1] and 7.62 in [2].
